# Screening data (PubChem)
# A selection: hits, their analogues and other compounds. The true share with any hit is near 9.5%.
# M1 agonist: M1 muscarinic receptor agonism; CHO-M1 cells, Fluo-4 calcium fluorescence, agonist mode; active compounds read high; B-score at 10 µM; actives 3% (n = 64,000); AID 626;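 active = fluorescence rise, raw or as B-score row- and column-corrected plate score, outside the 99.7% band of its plate's samples, either direction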
# D1 allo mod: allosterically modulates the human D1 dopamine receptor; HEK293 D1, CRE-luciferase, dopamine EC30 potentiation; actives deviate in either direction; B-score at 10 µM; actives 5.9% (n = 58,000); AID 641;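 active = luminescence count or its row- and column-corrected plate score outside the 99.7% band of the plate's sample wells, on either side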
# M1 antagonist: antagonists of rat M1 muscarinic receptor; P08482; CHO-M1 cells, Fluo-4 calcium, ACh EC80 antagonist mode; active compounds read low; B-score at 10 µM; actives 3.4% (n = 64,000); AID 628;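 active = calcium fluorescence response, raw or row-and-column corrected B-score, differing from the plate sample mean either way at a set confidence level, mostly lower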
# Jurkat tox 60K: reduces viability or proliferation of Jurkat cells | inhibition, % at 4 µM | actives 1.2% (n = 56,000) | Jurkat E6.1 viability, ATP luminescence, 48 h | AID 463;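 active = inhibition above the mean inhibition of all tested compounds plus 3 SD, cut at about 28% in these data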
# Htt clearance: compounds clearing mutant huntingtin protein; inhibition, % at 1.5 µM; actives 0.42% (n = 47,000); HeLa Exon1htt(103Q)mCFP, aggregate imaging; zero = plate's median compound well;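 active = inhibition of aggregate fluorescence above about 70%, also judged a hit by eye on the cell image, limit read from the data, passing the limit was not always enough; inconclusive = no rule stated for this call; inactive = not judged a hit on image review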;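 note: cells exposed to compound for three days before fixation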
# HEK293 NFkB inh: lowers PMA/ionomycin-induced NF-kB signal in HEK293 cells | HEK-293 NF-kB luciferase reporter, luminescence | inhibition, % at 3 µM | actives 0.21% (n = 62,000);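 active = inhibition above the mean of all tested compounds plus 3 SD, cut at about 40% in these data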;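 note: 0% = stimulated DMSO wells and 100% = 10 µM reference inhibitor 5653914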
#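 Reagent: PMA plus ionomycin mix as NF-kB-activating stimulus. Assay system: NF-kB luciferase reporter HEK-293 cells. Technique: luminescence from luciferase substrate reagent. Incubation: 1 h compound pre-incubation, 16 h PMA/ionomycin at 37 °C. Benchmarks: DMSO only as uninhibited control, 10 µM reference inhibitor as full inhibition. Repeats: tested once.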
# M1 ag confirm: confirmation of rat M1 muscarinic receptor agonists | shares compounds with M1 agonist | CHO-M1 cells, Fluo-4 calcium fluorescence, agonist mode; actives lie on both sides | fluorescence change (max-min) at 10 µM | actives 19% (n = 1,700);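 active = fluorescence change differs from the solvent-only DMSO control mean at a set confidence level in both duplicate runs; inconclusive = differs from solvent-only control mean in just one of two runs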;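 note: an EC20 dose of acetylcholine follows compound addition during the same imaging run; raw fluorescence intensity difference in instrument units with no normalization to controls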
# M4 ag counter: activates rat M4 receptor in counter-screen for M1 agonists | shares compounds with M1 agonist | CHO M4/Gqi5 cells, Fluo-4 calcium fluorescence, agonist mode; actives lie on both sides | fluorescence change (max-min) at 10 µM | actives 9% (n = 1,700) | AID 1741;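 active = fluorescence change differing from the plate's solvent-only control wells at 99.7% confidence in both duplicates, whether higher or lower; inconclusive = differs from solvent controls in only one of two duplicates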
# Target sequence (P08485 whole entry, looked up): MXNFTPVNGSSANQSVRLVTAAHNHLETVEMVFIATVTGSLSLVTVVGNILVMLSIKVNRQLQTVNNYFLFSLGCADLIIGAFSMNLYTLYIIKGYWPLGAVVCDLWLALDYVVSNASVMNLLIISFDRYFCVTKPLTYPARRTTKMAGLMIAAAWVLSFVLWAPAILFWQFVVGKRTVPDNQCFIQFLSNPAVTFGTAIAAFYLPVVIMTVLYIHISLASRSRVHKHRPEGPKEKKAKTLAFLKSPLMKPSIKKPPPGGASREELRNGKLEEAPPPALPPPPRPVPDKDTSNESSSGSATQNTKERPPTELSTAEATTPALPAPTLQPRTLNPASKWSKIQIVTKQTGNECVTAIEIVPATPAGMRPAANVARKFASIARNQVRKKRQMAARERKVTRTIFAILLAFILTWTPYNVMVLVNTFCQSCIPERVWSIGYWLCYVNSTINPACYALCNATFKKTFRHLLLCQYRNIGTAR
# M1 antag conf: M1 muscarinic receptor (rat) antagonism, confirmed | shares compounds with M1 antagonist | AID 677 | actives 43% (n = 1,700) | CHO-M1 cells, Fluo-4 calcium, ACh EC80 antagonism; active compounds read low | calcium response (max-min fluorescence) at 10 µM;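 active = calcium response below the same-plate mean of wells given acetylcholine alone at its 80%-effect dose, minus 3 SD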;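 note: raw fluorescence intensity difference in arbitrary instrument units and not normalized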
# mGluR4 antag: acts on human mGluR4 in M1 antagonist selectivity test; shares compounds with M1 antagonist; CHO-mGluR4 calcium flux, Fluo-4 fluorescence, glutamate EC80; active compounds read low; fluorescence response (max-min) at 10 µM; actives 0.9% (n = 1,700); AID 678;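 active = fluorescence response below the plate's average for near-maximal glutamate wells, less 3 SD of those wells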;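 note: raw unnormalized fluorescence span taken in the window right after glutamate addition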
# D1 mod confirm: D1 receptor (human) allosteric modulation, confirmed | actives 88% (n = 2,200) | luminescence at 10 µM | shares compounds with D1 allo mod | HEK293 D1 CRE-luciferase, dopamine EC30 potentiation; active compounds read high | AID 642;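 active = luminescence in either of two replicates above the same-plate mean plus 3 SD of the low-dose dopamine control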
# D1 no dopamine: activates D1 CRE-luciferase signal without dopamine present; shares compounds with D1 allo mod; HEK293 D1 CRE-luciferase, luminescence, no dopamine; active compounds read high; luminescence at 10 µM; actives 0.8% (n = 1,900); AID 646; in the data active = luminescence above about 3900
# Isoprot counter: counter-screen for D1 modulators: isoproterenol response in HEK293 cells. shares compounds with D1 allo mod. HEK293 D1 CRE-luciferase, isoproterenol EC30 counter-screen; active compounds read high. luminescence at 10 µM. actives 63% (n = 2,200). AID 647;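 active = luminescence in either replicate above plate mean of wells with a partly effective reference agonist dose plus 3 SD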;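 note: isoproterenol raises cAMP through native beta-adrenoceptor Gs so signal bypasses D1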
# Active calls of the source: *; ? = inconclusive; . = no result given.
SMILES,M1 agonist,D1 allo mod,M1 antagonist,Jurkat tox 60K,Htt clearance,HEK293 NFkB inh,M1 ag confirm,M4 ag counter,D1 mod confirm,D1 no dopamine,Isoprot counter,others
CCC(Sc1nc(=O)cc(N)n1-c1ccccc1)C(=O)Nc1cc(C)on1 (stereo unspecified),0.0537,-0.643,-0.147,-0.9,1.1,7.9,.,.,.,.,.,
O=C(CN1CCCC(O)C1)N1c2ccccc2Sc2ccc(C(F)(F)F)cc21 (stereo unspecified),0.407,-1.66,-10.6*,-3.0,.,5.7,.,.,.,.,.,M1 antag conf=16*;mGluR4 antag=227
OCCN1CCN(c2nc(-c3ccccc3)c3cc(Cl)ccc3n2)CC1,0.0229,0.59,-0.798,2.6,-35.6,16.6,.,.,.,.,.,
NC(=O)CN1CCN(c2ccccc2F)CC1,0.0502,-0.0888,0.623,-1.5,.,3.4,.,.,.,.,.,
CN(C)S(=O)(=O)c1cccc(-c2nnc(SCc3ccc4c(c3)OCCO4)o2)c1,-0.919,.,-12.5*,0.2,.,18.3,.,.,.,.,.,M1 antag conf=501;mGluR4 antag=199
COCCSc1nnc(NC(=O)C(C)(C)C)s1,.,.,.,.,-60.2,.,.,.,.,.,.,
CCc1nnc2n1N=C(c1ccc(-c3ccc(Cl)cc3Cl)o1)CS2,0.632,1.02,-0.0518,4.5,.,1.2,.,.,.,.,.,
CCn1nc(NC(=O)c2cccnc2)c2cc3ccccc3nc21,5.01*,6.64*,-0.0959,.,-30.9,.,-29.9*,-91.6*,7008*,1544,2812*,
COc1ccc(-c2cc(=O)oc3c(C)c(O)c(CN(C)C)cc23)cc1,6.39*,3.6*,-0.0206,4.7,54.9,5.9,-0.858,-3.25,9264*,1600,2316,
COc1ccc(-c2nn(-c3ccccc3)cc2C(=O)O)cc1,0.247,.,-0.111,2.6,.,20.2,.,.,.,.,.,
CCCC(=O)N(CCN(C(=O)CCC)c1ccccc1)c1ccccc1,.,.,.,.,-21.0,.,.,.,.,.,.,
CCOC(=O)C(NC(C)=O)C(OC(C)=O)c1cccc(N(CCO)CCO)c1 (stereo unspecified),1.18,0.0903,-0.0997,-5.2,.,7.9,.,.,.,.,.,
Cc1ccc(C)c(NC(=S)NCc2cccn2C)c1,.,.,.,.,-11.4,.,.,.,.,.,.,
COC(=O)c1cc(=O)n(Cc2ccco2)c(=Nc2ccc(F)c(Cl)c2)s1,7.07*,7.38*,-0.662,5.1,-8.9,19.7,-14.6,-38.8,8744*,1432,2840,
O=C1OCc2ccc(NC(=O)C3CCCCC3)cc21,-3.27*,7.51*,-1.03,.,8.8,6.6,-36.2*,-69.4,7424,1748,2488,
CC(O)c1c(OCc2ccccc2)ncnc1OCc1ccccc1 (stereo unspecified),1.81,-0.235,-0.522,6.9,36.1,29.7,.,.,.,.,.,
Cc1ccc(S(=O)(=O)c2cc3c(=O)n4ccccc4nc3n(Cc3ccco3)c2=N)cc1,-2.4*,4.97*,0.0524,.,14.0,23.2,22.3,16.7,15320*,2068,4328*,
N#Cc1c(-c2cccs2)cc(-c2cccnc2)nc1N,2.84*,18.3*,0.694,9.5,38.0,6.6,?,-48.6,16780*,1536,3548*,
